Compounds with a hit are over-represented: about 1.9% of the library has one in this group of screens.
Runt-CBFb FRET: inhibitors of RUNX1 Runt–CBFb binding, primary screen, biochemical, FRET, Cerulean-Runt, Venus-CBFb, uHTS | inhibition, % at 20 µM | Cerulean-Runt/Venus-CBFb FRET ratio 530/480, 1 h | AID 1496, 2009 | 220,000 tested, 0.46% active;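 active means inhibition over about 50% at 20 µM in the single-dose screen, limit read from the data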
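Doses: 20 µM compound in 1% DMSO | Material: Cerulean-labeled Runt domain protein | Amount: Each fluorescent fusion protein 100 nM | Schedule: Two 1 h room-temperature incubations shielded from light | Measured by: FRET fluorescence | Evaluation: Loss of energy transfer signal | Controls: Unlabeled CBFb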
HDAC3 inh: HDAC3 deacetylase inhibitors, primary screen, biochemical, fluorescence, cell-free homogeneous | recombinant HDAC3, fluorogenic peptide/trypsin coupled | AID 2718, 2010 | 320,000 tested, 0.15% active | inhibition, % at 8.3 µM | Histone deacetylase 3 (Homo sapiens), O15379; in the data active means inhibition above about 26%, passing the limit was not always enough; inconclusive means no clear call, values can overlap the other calls
Runt-SMMHC FRET: inhibitors of RUNX1 Runt–CBFb-SMMHC binding, primary screen, biochemical, FRET, Cerulean-Runt, Venus-CBFb-SMMHC, uHTS | Runt-related transcription factor 1 (Homo sapiens) + Core-binding factor subunit beta … | Cerulean-Runt/Venus-CBFb-SMMHC FRET ratio 530/480, 1 h | inhibition, % at 20 µM | 220,000 tested, 0.74% active | AID 1434, 2008;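 active means mean inhibition across duplicate retests at 20 µM reaching about 50%, limit read from the data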;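 further: inhibitors lower the FRET ratio by blocking Runt binding to CBFb-SMMHC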
RanGTP-Impb inh: inhibitors of RanGTP-importin-beta interaction, primary screen, biochemical, FRET, CFP-Ran, YFP-importin-beta, homogeneous; inhibition, % (test concentration not listed); Ran GTPase (GTP-bound) - importin-beta complex; 300,000 tested, 1.1% active; AID 2216, 2009; cell-free CFP-Ran/YFP-importin-beta FRET ratio;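 active means more than half of the replicate wells show a fall in the fluorescence ratio signal beyond about 16%, limit read from the data, passing the limit was not always enough; inconclusive means exactly half of the replicate wells pass the set limit; inactive means fewer than half of replicates pass the limit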
LANA-H2A inh: blockers of LANA interaction with H2A/H2B – biochemical, FP readout, HTS, primary screen. 320,000 tested, 0.6% active. AID 2629, 2010. Protein LANA1 (Human herpesvirus 8 type P (isolate GK18)), Q9QR71. cell-free LANA-H2A/H2B peptide, fluorescence polarization. inhibition, % (test concentration not listed); in the data active means inhibition mostly above about 10%, no sharp cut-off; inactive means mostly below about 6.7%
CaV13 FRET inh: Primary screen for inhibitors of IQ motif and Ca2+-dependent inactivation inhibitor domain binding in CACNA1D, Förster resonance energy transfer in living cells, …. AID 743397. HEK cells, CFP/YFP FRET ICDI-IQ, plate reader, 10 min; percent FRET-ratio fall versus neutral wells. inhibition, % at 12.3 µM. 340,000 tested, 0.098% active;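 active means mean replicate inhibition of at least 30% and at least 1% of replicates passing that level; inconclusive means only one of the two criteria is met; inactive means neither criterion is met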
Large screens that a line does not name were inactive.

Cc1nc2ccccn2c(=O)c1CCN1CCC(C(=O)c2ccc(F)cc2)CC1	none
O=C(c1ccc(Cl)cc1)N1CCN(c2ccc(F)cc2)CC1	Runt-SMMHC FRET 72
Cc1ccc2cccc(N)c2n1	none
N#C/C(=C\c1c[nH]c2ccccc12)C(=O)NC1CC1	none (no result: Runt-CBFb FRET, Runt-SMMHC FRET)
Cc1sc2ncn(-c3ccccc3)c(=O)c2c1C	none
CC(C)N1CCC2(CC1)C(C#N)=C(N)NC(S)=C2C#N	Runt-SMMHC FRET 64 (no result: CaV13 FRET inh)
CC1(C)CC(=O)C=C(Nc2ccc(OCC(F)(F)C(F)F)cc2)C1	RanGTP-Impb inh 30.0
CCCCn1c(=NC(=O)c2ccc3c(c2)OCO3)c(C#N)cc2c(=O)n3cccc(C)c3nc21	Runt-CBFb FRET 56 (no result: RanGTP-Impb inh)
CC(C)(C)c1ccccc1NC(=S)NC1CCCCC1	RanGTP-Impb inh 82.7
O=C(O)/C=C/c1ccc(S(=O)(=O)Nc2ccc3[nH]c(=O)[nH]c3c2)cc1	RanGTP-Impb inh 27 (no result: Runt-CBFb FRET, Runt-SMMHC FRET)
CCOC(=O)COc1ccc2c(C#N)c3ccccn3c2c1	Runt-SMMHC FRET 92 (no result: HDAC3 inh, LANA-H2A inh)
CCCCn1c(=O)nc2n(-c3ccc(OC)cc3)c3ccccc3cc-2c1=O	HDAC3 inh inconclusive
C[C@H](O)[C@@H]1CN2CCc3c([nH]c4c(-c5ccccc5)cccc34)[C@@H]2C[C@@H]1N(C)C(=S)NCCc1ccccc1	none (no result: Runt-CBFb FRET, HDAC3 inh, Runt-SMMHC FRET, RanGTP-Impb inh, LANA-H2A inh)
CCOc1ccc(-c2cn(-c3ccc(OC)cc3)c(SC)n2)cc1	none
CN(C)CCCn1c(N)c(C#N)c2nc3ccccc3nc21	Runt-SMMHC FRET 80.2, RanGTP-Impb inh 61.4
CCCCn1c(N)c(N(CC)C(=O)c2cccc(F)c2)c(=O)[nH]c1=O	none (no result: Runt-CBFb FRET, Runt-SMMHC FRET)
COc1cc(C(=O)NCC(=O)NCCN2C(=O)S/C(=C\c3ccccc3Cl)C2=O)cc(OC)c1OC	none (no result: Runt-CBFb FRET, Runt-SMMHC FRET)
CCCCCCn1c(=O)[nH]c2nc3cc(N)ccc3nc2c1=O	LANA-H2A inh 41.6
O=C(CS(=O)c1ccc(F)cc1)Nc1ccccc1Cl (stereo not given)	LANA-H2A inh 13
CCCC(=O)OCCNC(=O)c1cc2ccccc2oc1=O	none
O=c1[nH]cccc1-c1nc2ccccc2[nH]1	none (no result: Runt-CBFb FRET, Runt-SMMHC FRET)
CCOC(=O)C1CCCN(c2c(NCCN(CC)c3ccccc3)c(=O)c2=O)C1 (stereo not given)	none
Cc1ccc2cc(C#N)c(N3CCN(C(=O)c4ccccc4)CC3)nc2c1	none (no result: Runt-CBFb FRET, Runt-SMMHC FRET)
O=C(Cc1ccc(F)cc1)Nc1cccc(-c2cn3c(n2)SCC3)c1	LANA-H2A inh active
CC(=O)NCCN=C(C)c1sc2ccccc2c1O	RanGTP-Impb inh 54.1 (no result: CaV13 FRET inh)
COc1ccc(-c2cc(C(F)(F)F)nc(SCCC(=O)NCc3ccccc3)n2)cc1	HDAC3 inh inconclusive, LANA-H2A inh 32
Cc1ccc2cc(C#N)c(N3CCCN(C(=O)c4cnccn4)CC3)nc2c1	none (no result: Runt-CBFb FRET, Runt-SMMHC FRET)
CCCCc1cc(=O)oc2cc(O)cc(O)c12	Runt-SMMHC FRET 61.0
CCOCCCNC(=S)NCCCNc1nc2c(C)c(C)ccc2cc1C#N	none (no result: HDAC3 inh, RanGTP-Impb inh, LANA-H2A inh)
Cc1cc(C)c(NC(=O)c2cc(C(=O)O)ccc2C(=O)O)c([N+](=O)[O-])c1	LANA-H2A inh 12
CCc1cc(=O)oc2c(C)c(O)c(CN(C)C)cc12	Runt-SMMHC FRET 62, RanGTP-Impb inh 38
CCOC(=O)c1cc(C(=O)OCC)c2cccc(C)n2c1=O	RanGTP-Impb inh 36 (no result: CaV13 FRET inh)

Screens as filed in PubChem.
